Source: ChEMBL document CHEMBL5634116, “Strategies for developing retinoic acid receptor alpha-selective antagonists as novel agents for male contraception” (Eur J Med Chem, 2023)
The source made the active and inactive calls. The calls are words filed in the database; no cut-off is given here.

Tests used:
Mus musculus [1] = experiment: Effect on spermatogenesis in CD-1 mouse assessed as abnormal epididymal sperm morphology at 5 mg/kg/day, po for 7 days measured after 4 weeks post-cessation of drug treatment by hematoxylin counter-staining based analysis; type: functional, organism-based; conditions: time 5.0 weeks
Mus musculus [2] = experiment: Effect on spermatogenesis in CD-1 mouse assessed as sperm count at 10 mg/kg/day, po for 2 weeks measured on day 1 post-cessation of drug treatment by hemocytometry (reference value: 41.80 +/- 7.92 x 10^6No_unit); type: functional; conditions: time 15 day
Mus musculus [3] = experiment: Effect on spermatogenesis in CD-1 mouse assessed as abnormality in spermatid release at 10 mg/kg/day, po for 2 weeks measured measured after 4 weeks post-cessation of drug treatment by hematoxylin counter-staining based analysis; type: functional, organism-based; conditions: time 6.0 weeks
In short: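 CD1 males given 10 mg/kg/day orally for 2 weeks dissolved in 20% aqueous Kollisolv (n = 10 per time point); vehicle-only controls n = 5. Testes collected one day or 4 weeks after cessation, fixed in 4% paraformaldehyde or Bouin's, paraffin-embedded, PAS-stained with hematoxylin counterstain and tubules staged by bright-field microscopy.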

[4] = target: T1, Retinoic acid receptor beta (Homo sapiens, UniProt P10826); experiment: Antagonist activity at recombinant human RAR-beta expressed in mammalian cells in presence of ATRA by luciferase reporter gene based transactivation assay; type: cell-based
T1 sequence (P10826 whole entry): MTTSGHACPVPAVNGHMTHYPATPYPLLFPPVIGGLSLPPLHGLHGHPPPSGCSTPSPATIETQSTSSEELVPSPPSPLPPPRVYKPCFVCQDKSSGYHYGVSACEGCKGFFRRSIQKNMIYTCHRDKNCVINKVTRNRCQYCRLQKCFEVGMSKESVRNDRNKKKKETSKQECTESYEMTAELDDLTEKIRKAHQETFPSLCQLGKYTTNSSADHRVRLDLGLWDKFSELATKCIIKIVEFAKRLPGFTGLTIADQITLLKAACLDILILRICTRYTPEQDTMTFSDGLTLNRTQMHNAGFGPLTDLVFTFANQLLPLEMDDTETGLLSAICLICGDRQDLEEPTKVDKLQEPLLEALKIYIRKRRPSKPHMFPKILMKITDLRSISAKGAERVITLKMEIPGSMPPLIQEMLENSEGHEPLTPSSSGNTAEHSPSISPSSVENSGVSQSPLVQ

Mus musculus [5] = experiment: Effect on spermatogenesis in CD-1 mouse assessed as reduction in sperm count administered as Avicel formulation at 10 mg/kg/day, po for 28 days consecutively measured on day 1 post-cessation of drug treatment by hemocytometry relative to control; type: functional; parameters: scale not given: the % may be the effect or the level left; conditions: time 29 day
[6] = target: T1, Retinoic acid receptor beta; experiment: Agonist activity at recombinant human RAR-beta expressed in mammalian cells by luciferase reporter gene based transactivation assay; type: cell-based
In short: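 Human RAR-subtype luciferase reporter cells (RARE-driven). Compounds in DMSO (final 0.4%) tested as 8-point dose response in triplicate. Incubated overnight at 37 °C in 5% CO2, then detection reagent 30 min at r.t. and luminescence measured. EC50 by four-parameter logistic fit, mean ± SEM from geometric mean of log EC50 across independent experiments.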

Mus musculus [7] = experiment: Effect on spermatogenesis in CD-1 mouse assessed as reduction in sperm count administered as Carbitol formulation at 10 mg/kg/day, po for 28 days consecutively measured on day 1 post-cessation of drug treatment by hemocytometry relative to control; type: functional; parameters: scale not given: the % may be the effect or the level left; conditions: time 29 day
Mus musculus [8] = experiment: Effect on spermatogenesis in CD-1 mouse assessed as abnormality in spermatid translocation at 5 mg/kg/day, po for 7 days measured after 4 weeks post-cessation of drug treatment by hematoxylin counter-staining based analysis; type: functional, organism-based; conditions: time 5.0 weeks

## Cc1ccc(C2=CC(C)(C)Oc3ccc(C(=O)Nc4ccc(C(=O)O)cc4)cc32)cc1
Mus musculus [1]
  Activity: inactive
Mus musculus [2]
  Activity: 37.2 10^6No_unit
Mus musculus [3]
  Activity: inactive
[4]
  IC50: > 3300 nM
Mus musculus [5]
  Activity: ~56%
[6]
  EC50: 75 nM
Mus musculus [7]
  Activity: ~73%
Mus musculus [8]
  Activity: inactive
